The source made the active and inactive calls. No cut-off for these calls is given here.
Experiments:
Rattus norvegicus [1] = assay: Anticonvulsant activity in Sprague-Dawley rat assessed as protection against seizure at 30 mg/kg, po after 0.5 hr by maximal electroshock test; format: functional
Method in brief: (§1)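 Male Sprague–Dawley rats; compound suspended in 0.5% methylcellulose/water and given orally at a fixed 30 mg/kg, four rats per time point. MES test run at 0.25, 0.5, 1, 2 and 4 h after dosing, with motor impairment checked in parallel. Read-out: number of rats of four protected.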

Mus musculus [2] = assay: Anticonvulsant activity in ip dosed CF1 albino mouse assessed as inhibition of maximal electroshock-induced electrical stimulus after 0.5 hr; format: functional
Method in brief: (§2)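 Male CF-1 mice injected intraperitoneally at 30, 100 and 300 mg/kg, suspended in 0.5% methylcellulose/water. MES or subcutaneous pentylenetetrazole challenge at 0.5 and 4 h; selected compounds also at 1 or 2 h.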

Rattus norvegicus [3] = assay: Anticonvulsant activity in Sprague-Dawley rat assessed as protection against seizure at 30 mg/kg, po after 4 hrs by maximal electroshock test; format: functional; method in brief: as §1
Mus musculus [4] = assay: Anticonvulsant activity in ip dosed CF1 albino mouse assessed as inhibition of maximal electroshock-induced electrical stimulus after 1 hr; format: functional; method in brief: as §2
[5] = Lipophilicity, log kw of compound by RP-HPLC; format: physicochemical
Method in brief: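 RP-HPLC on a C18 end-capped column at room temperature, with UV detection at 214 nm and uracil as the unretained marker. Capacity factor k = (tr − t0)/t0, from the mean of three measurement sets. log k extrapolated to 100% water (log k = log kw − Sφ) to give log kw.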

Rattus norvegicus [6] = assay: Anticonvulsant activity in Sprague-Dawley rat assessed as protection against seizure at 30 mg/kg, po after 2 hrs by maximal electroshock test; format: functional; method in brief: as §1
Mus musculus [7] = assay: Anticonvulsant activity in ip dosed CF1 albino mouse assessed as inhibition of subcutaneous pentylenetetrazole-induced electrical stimulus at 300 mg/kg after 4 hrs; format: functional, organism-based; parameters: dose 300 mg/kg; method in brief: as §2
Mus musculus [8] = assay: Neurotoxicity in ip dosed CF1 albino mouse after 0.5 hr by rotarod test; format: toxicity, organism-based; conditions: in vivo
Method in brief: (§3)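 CF-1 mice given 30, 100 or 300 mg/kg ip in 0.5% methylcellulose/water, examined at 0.5 and 4 h. Rotorod test: neurotoxicity is the inability to keep equilibrium on the rod for a given time. Value is the minimum dose giving motor impairment; a dash means none at 300 mg/kg.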

Mus musculus [9] = assay: Anticonvulsant activity in ip dosed CF1 albino mouse assessed as inhibition of subcutaneous pentylenetetrazole-induced electrical stimulus at 300 mg/kg after 0.5 hr; format: functional, organism-based; parameters: dose 300 mg/kg; method in brief: as §2
Mus musculus [10] = assay: Neurotoxicity in ip dosed CF1 albino mouse at 300 mg/kg after 4 hrs by rotarod test; format: toxicity, organism-based; parameters: dose 300 mg/kg, route intraperitoneal; conditions: in vivo; method in brief: as §3
Rattus norvegicus [11] = assay: Anticonvulsant activity in Sprague-Dawley rat assessed as protection against seizure at 30 mg/kg, po after 1 hr by maximal electroshock test; format: functional; method in brief: as §1
Mus musculus [12] = assay: Anticonvulsant activity in ip dosed CF1 albino mouse assessed as inhibition of maximal electroshock-induced electrical stimulus after 4 hrs; format: functional; method in brief: as §2
Mus musculus [13] = assay: Anticonvulsant activity in ip dosed CF1 albino mouse assessed as inhibition of maximal electroshock-induced electrical stimulus at 300 mg/kg after 4 hrs; format: functional, organism-based; parameters: dose 300 mg/kg; method in brief: as §2
Rattus norvegicus [14] = assay: Neurotoxicity in po dosed Sprague-Dawley rat at 50 mg/kg by rotarod test; format: toxicity, organism-based; parameters: dose 50 mg/kg, route oral; conditions: in vivo
Method in brief: (§4)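 Male Sprague–Dawley rats dosed orally at 50 mg/kg as a 0.5% methylcellulose/water suspension, four animals per time point. Convulsant given subcutaneously at 0.25, 0.5, 1, 2 and 4 h after dosing; rotorod motor impairment assessed in parallel. Read-out: number of rats of four protected.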

Rattus norvegicus [15] = assay: Anticonvulsant activity in Sprague-Dawley rat assessed as protection against seizure at 50 mg/kg, po after 4 hrs by subcutaneous pentylenetetrazole test; format: functional; method in brief: as §4
Rattus norvegicus [16] = assay: Anticonvulsant activity in Sprague-Dawley rat assessed as protection against seizure at 50 mg/kg, po after 2 hrs by subcutaneous pentylenetetrazole test; format: functional, organism-based; parameters: dose 50 mg/kg; method in brief: as §4
Mus musculus [17] = assay: Anticonvulsant activity in ip dosed CF1 albino mouse assessed as inhibition of maximal electroshock-induced electrical stimulus at 300 mg/kg after 0.5 hr; format: functional, organism-based; parameters: dose 300 mg/kg; method in brief: as §2
Mus musculus [18] = assay: Anticonvulsant activity in ip dosed CF1 albino mouse assessed as inhibition of subcutaneous pentylenetetrazole-induced electrical stimulus after 0.5 hr; format: functional; method in brief: as §2
Rattus norvegicus [19] = assay: Anticonvulsant activity in Sprague-Dawley rat assessed as protection against seizure at 50 mg/kg, po after 1 hr by subcutaneous pentylenetetrazole test; format: functional, organism-based; parameters: dose 50 mg/kg; method in brief: as §4
Rattus norvegicus [20] = assay: Anticonvulsant activity in Sprague-Dawley rat assessed as protection against seizure at 50 mg/kg, po after 0.5 hr by subcutaneous pentylenetetrazole test; format: functional; method in brief: as §4
Rattus norvegicus [21] = assay: Anticonvulsant activity in Sprague-Dawley rat assessed as protection against seizure rat at 50 mg/kg, po after 0.25 hr by subcutaneous pentylenetetrazole test; format: functional; method in brief: as §4
Mus musculus [22] = assay: Neurotoxicity in ip dosed CF1 albino mouse after 4 hrs by rotarod test; format: toxicity, organism-based; conditions: in vivo; method in brief: as §3
Mus musculus [23] = assay: Anticonvulsant activity in ip dosed CF1 albino mouse assessed as inhibition of subcutaneous pentylenetetrazole-induced electrical stimulus after 4 hrs; format: functional; method in brief: as §2
Rattus norvegicus [24] = assay: Anticonvulsant activity in Sprague-Dawley rat assessed as protection against seizure at 30 mg/kg, po after 0.25 hr by maximal electroshock test; format: functional; method in brief: as §1
Mus musculus [25] = assay: Neurotoxicity in ip dosed CF1 albino mouse at 300 mg/kg after 0.5 hr by rotarod test; format: toxicity, organism-based; parameters: dose 300 mg/kg, route intraperitoneal; conditions: in vivo; method in brief: as §3

SMILES	Activity (Rattus norvegicus [1])	Activity (Mus musculus [2]) [mg/kg]	Activity (Rattus norvegicus [3])	log K [5]	Activity (Rattus norvegicus [6])	Activity (Mus musculus [7])	Activity (Mus musculus [8]) [mg/kg]	Activity (Mus musculus [10])	Activity (Rattus norvegicus [11])	Activity (Mus musculus [12]) [mg/kg]	Activity (Mus musculus [13])	Activity (Rattus norvegicus [15])	Activity (Mus musculus [18]) [mg/kg]	Activity (Rattus norvegicus [20])	Activity (Rattus norvegicus [21])	Activity (Mus musculus [23]) [mg/kg]	Activity (Rattus norvegicus [24])	other results
CC1(C)CC(=O)N(Nc2ccc(Br)cc2)C1=O	25%	300	50%	1.864	50%	inactive	300	Not Active	25%	300								Activity (Mus musculus [4]): 100 mg/kg; Activity (Mus musculus [9]): inactive
CCCCC1(C)CC(=O)N(Nc2ccc(Br)cc2)C1=O (stereo not drawn)				2.539		inactive	300	Not Active			inactive	inactive	300	25%	inactive			Activity (Rattus norvegicus [14]): Non-toxic; Activity (Rattus norvegicus [16]): inactive; Activity (Mus musculus [17]): inactive; Activity (Rattus norvegicus [19]): inactive
CC1(C)CC(=O)N(Nc2ccc(Cl)cc2Cl)C1=O	inactive		inactive	2.179			100			100			100	inactive				
CC1(C)CC(=O)N(Nc2ccc(Cl)cc2)C1=O		100		2.08			300			300			100			300		Activity (Mus musculus [22]): 300 mg/kg
CCC1(C)CC(=O)N(Nc2ccc(Cl)cc2)C1=O (stereo not drawn)		100	25%	2.201		inactive	100		25%		inactive		300				inactive	Activity (Mus musculus [22]): 300 mg/kg
CCC1(CC)CC(=O)N(Nc2ccc(Cl)cc2Cl)C1=O		300		2.552		inactive	100	Not Active		300			100					Activity (Mus musculus [4]): 100 mg/kg
CCC1(C)CC(=O)N(Nc2ccc(Br)cc2)C1=O (stereo not drawn)	50%	300	25%	2.024	50%		300	Not Active	50%		inactive		300			100	75%	
O=C1C2CCCCC2C(=O)N1Nc1ccccc1 (stereo not drawn)	25%	300	inactive	1.937	inactive	inactive		Not Active	inactive		inactive	inactive	300	inactive	25%		inactive	Activity (Rattus norvegicus [14]): Non-toxic; Activity (Rattus norvegicus [16]): inactive; Activity (Mus musculus [25]): Not Active; Activity (Rattus norvegicus [19]): inactive
CCC1(C)CC(=O)NC1=O (stereo not drawn) [ETHOSUXIMIDE]								Not Active			inactive	inactive	100		inactive	300		Activity (Mus musculus [17]): inactive; Activity (Mus musculus [25]): Not Active
CCC1(C)CC(=O)N(Nc2cccc(Cl)c2)C1=O (stereo not drawn)		300	inactive	2.183	inactive		300		inactive					inactive				
CCC1(C)CC(=O)N(Nc2ccc(Cl)cc2Cl)C1=O (stereo not drawn)	25%	300	inactive	2.334	25%		30		inactive	300			100			300	inactive	Activity (Mus musculus [4]): 100 mg/kg; Activity (Mus musculus [22]): 300 mg/kg
CCCC1(C)CC(=O)N(Nc2ccc(Cl)cc2Cl)C1=O (stereo not drawn)				2.647		inactive		Not Active			inactive	25%	100	50%	25%			Activity (Rattus norvegicus [14]): Non-toxic; Activity (Rattus norvegicus [16]): inactive; Activity (Mus musculus [17]): inactive; Activity (Mus musculus [25]): Not Active; Activity (Rattus norvegicus [19]): Active

Reference: ChEMBL document CHEMBL1157190, “Design, synthesis, and anticonvulsant activity of N-phenylamino derivatives of 3,3-dialkyl-pyrrolidine-2,5-diones and hexahydro-isoindole-1,3-diones” (Bioorg Med Chem, 2008)
